Reference: ChEMBL document CHEMBL1154975, “Selective inducible microsomal prostaglandin E(2) synthase-1 (mPGES-1) inhibitors derived from an oxicam template” (Bioorg Med Chem Lett, 2010)

Legend:
[1] = target: T1, Prostaglandin G/H synthase 2 (Homo sapiens, UniProt P35354); test: Inhibition of human COX2 in IL1-beta treated human FF cells assessed as blockade of SnCl2-mediated PGH2 to PGF2alpha conversion after 50 mins by ELISA; assay type: cell-based
T1 sequence (P35354 whole entry): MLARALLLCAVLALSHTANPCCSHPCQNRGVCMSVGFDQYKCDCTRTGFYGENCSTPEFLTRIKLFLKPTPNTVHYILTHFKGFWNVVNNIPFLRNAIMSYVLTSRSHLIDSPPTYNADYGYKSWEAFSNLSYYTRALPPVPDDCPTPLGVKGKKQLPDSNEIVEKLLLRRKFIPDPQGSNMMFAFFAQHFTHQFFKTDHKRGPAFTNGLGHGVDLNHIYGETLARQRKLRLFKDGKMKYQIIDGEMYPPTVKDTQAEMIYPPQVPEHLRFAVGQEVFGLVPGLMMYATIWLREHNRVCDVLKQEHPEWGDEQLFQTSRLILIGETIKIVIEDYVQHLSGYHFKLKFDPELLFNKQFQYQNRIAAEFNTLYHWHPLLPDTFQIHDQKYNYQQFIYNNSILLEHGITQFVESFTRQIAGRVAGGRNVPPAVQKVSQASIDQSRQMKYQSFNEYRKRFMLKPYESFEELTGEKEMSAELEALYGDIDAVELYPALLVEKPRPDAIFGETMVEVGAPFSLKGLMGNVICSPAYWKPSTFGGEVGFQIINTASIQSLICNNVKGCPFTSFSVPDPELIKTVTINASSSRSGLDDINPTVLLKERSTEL
Procedure, shortened: (§1)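 Human fetal fibroblasts in DMEM/15% FBS at 37 °C, 5% CO2; after 20–24 h, stimulated 20–24 h with 1 ng/mL IL-1β, washed, compound 50 min in serum-free DMEM, then 10 µM arachidonic acid 10 min. PGE2 by ELISA. For PGF2α, SnCl2 added after compound for 10 min before arachidonic acid. IC50 from duplicate data.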

[2] = target: T2, Prostaglandin E synthase (Homo sapiens, UniProt O14684); test: Inhibition of human mPGES1 in IL1-beta treated human FF cells assessed as blockade of PGH2 to PGE2 conversion after 50 mins by ELISA; assay type: cell-based; procedure, shortened: as §1
T2 sequence (O14684 whole entry): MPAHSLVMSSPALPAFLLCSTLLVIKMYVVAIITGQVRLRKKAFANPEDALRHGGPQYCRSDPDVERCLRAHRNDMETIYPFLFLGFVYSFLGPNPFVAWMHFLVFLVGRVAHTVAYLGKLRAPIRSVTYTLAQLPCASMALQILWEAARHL

[3] = target: T2, Prostaglandin E synthase; test: Inhibition of human mPGES1 assessed as PGE2 level after 41 sec by ELISA
Procedure, shortened: (§2)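 Enzyme in 100 mM potassium phosphate pH 6.2 with 2.5 mM glutathione, compound added in DMSO. Reaction started with PGH2 (final 2 µM), stopped with 2.5 mM FeCl2, diluted 120-fold into ELISA buffer. PGE2 by ELISA against a standard curve. % control set between reference-inhibited and enzyme-only controls; IC50 by 4-parameter log fit of duplicate data.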

[4] = target: T3, Prostaglandin G/H synthase 1 (Homo sapiens, UniProt P23219); test: Inhibition of COX1
[5] = target: T3, Prostaglandin G/H synthase 1; test: Inhibition of human recombinant COX1
[6] = target: T4, Prostaglandin G/H synthase 2 (Homo sapiens) (UniProt P35354); test: Inhibition of COX2
T4 sequence (whole entry): T1 sequence (P35354 whole entry)

[7] = target: T1, Prostaglandin G/H synthase 2; test: Inhibition of human recombinant COX2
[8] = Inhibition of rat mPGES1
[9] = target: T2, Prostaglandin E synthase; test: Inhibition of human mPGES1 in […] assessed as PGE2 level after 24 hrs by ELISA; assay type: tissue-based, Blood; conditions: in the assay text read “by ELISA” for “after 24 hrs by ELISA”
Procedure, shortened: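 Heparinized healthy-donor human whole blood (100 µL/well) mixed with 10⁵ 1483 head-and-neck carcinoma cells, compound 15 min at 37 °C, then 30 µM arachidonic acid 10 min. Centrifuged 930 g 10 min; plasma PGE2 by ELISA.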

[10] = Aqueous solubility assessed as nitrogen content after 24 hrs; assay type: physicochemical
Procedure, shortened: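 Test compound from 30 mM DMSO stock diluted into 50 mM sodium phosphate buffer at the indicated pH (final 2% DMSO). Shaken 24 h at room temperature (23–25 °C), vacuum filtered. Filtrate nitrogen measured by chemiluminescent nitrogen detection; concentration derived from nitrogen count in molecular formula, reported in µg/mL and µM.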

[11] = target: T5, Prostacyclin synthase (Homo sapiens, UniProt Q16647); test: Inhibition of human prostacyclin synthase in IL-1-beta-stimulated human RASF cells assessed as PGF1alpha levels after 50 mins by ELISA; assay type: cell-based
T5 sequence (Q16647 whole entry): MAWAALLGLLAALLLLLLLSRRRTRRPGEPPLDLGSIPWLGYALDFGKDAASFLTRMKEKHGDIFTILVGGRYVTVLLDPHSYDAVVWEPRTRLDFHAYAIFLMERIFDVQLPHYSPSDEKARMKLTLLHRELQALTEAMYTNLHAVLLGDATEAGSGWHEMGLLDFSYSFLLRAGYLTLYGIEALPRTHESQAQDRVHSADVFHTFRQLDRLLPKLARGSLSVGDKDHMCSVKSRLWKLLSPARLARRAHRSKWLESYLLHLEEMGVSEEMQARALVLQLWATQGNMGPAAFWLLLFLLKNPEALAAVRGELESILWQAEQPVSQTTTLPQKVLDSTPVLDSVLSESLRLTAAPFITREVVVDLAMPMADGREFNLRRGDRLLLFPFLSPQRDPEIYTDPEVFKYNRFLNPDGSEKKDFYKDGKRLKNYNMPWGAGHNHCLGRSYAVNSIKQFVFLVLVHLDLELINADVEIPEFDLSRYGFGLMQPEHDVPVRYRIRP
Procedure, shortened: (§3)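 RA synovial fibroblasts cultured 3 days in DMEM/10% FBS, then 24 h with 1 ng/mL IL-1β in DMEM/1% FBS. Washed; compound (1% Me2SO final) 50 min, then 10 µM arachidonic acid 10 min at 37 °C. For PGF2α, 2 mg/mL SnCl2 added 40 min after compound. Prostanoids in conditioned media by ELISA.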

[12] = target: T6, Thromboxane-A synthase (Homo sapiens, UniProt P24557); test: Inhibition of human thromboxane A synthase in IL-1-beta-stimulated human RASF cells assessed as TXB2 levels after 50 mins by ELISA; assay type: cell-based
T6 sequence (P24557 whole entry): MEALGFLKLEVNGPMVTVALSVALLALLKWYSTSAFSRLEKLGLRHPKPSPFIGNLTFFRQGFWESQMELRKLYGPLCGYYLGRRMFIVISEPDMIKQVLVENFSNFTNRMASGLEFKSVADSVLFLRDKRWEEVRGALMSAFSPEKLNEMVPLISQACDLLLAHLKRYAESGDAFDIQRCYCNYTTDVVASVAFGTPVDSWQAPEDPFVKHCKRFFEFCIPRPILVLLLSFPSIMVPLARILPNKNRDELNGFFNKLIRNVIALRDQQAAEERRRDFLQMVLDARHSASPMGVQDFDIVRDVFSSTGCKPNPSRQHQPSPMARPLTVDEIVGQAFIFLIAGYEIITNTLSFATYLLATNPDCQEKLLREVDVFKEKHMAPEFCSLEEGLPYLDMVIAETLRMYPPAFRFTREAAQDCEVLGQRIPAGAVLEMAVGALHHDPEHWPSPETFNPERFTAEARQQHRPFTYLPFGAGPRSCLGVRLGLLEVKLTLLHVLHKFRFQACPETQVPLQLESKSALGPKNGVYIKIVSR

[13] = target: T2, Prostaglandin E synthase; test: Inhibition of human mPGES1 in IL-1-beta-stimulated human RASF cells assessed as blockade of PGH2 to PGE2 conversion after 50 mins by ELISA; assay type: cell-based; procedure, shortened: as §3
[14] = target: T1, Prostaglandin G/H synthase 2; test: Inhibition of human COX2 in IL-1-beta-stimulated human RASF cells assessed as PGF2alpha levels after 50 mins by ELISA; assay type: cell-based; procedure, shortened: as §3
[15] = target: T2, Prostaglandin E synthase; test: Inhibition of mPGES1; procedure, shortened: as §2

T3 sequence (P23219 whole entry): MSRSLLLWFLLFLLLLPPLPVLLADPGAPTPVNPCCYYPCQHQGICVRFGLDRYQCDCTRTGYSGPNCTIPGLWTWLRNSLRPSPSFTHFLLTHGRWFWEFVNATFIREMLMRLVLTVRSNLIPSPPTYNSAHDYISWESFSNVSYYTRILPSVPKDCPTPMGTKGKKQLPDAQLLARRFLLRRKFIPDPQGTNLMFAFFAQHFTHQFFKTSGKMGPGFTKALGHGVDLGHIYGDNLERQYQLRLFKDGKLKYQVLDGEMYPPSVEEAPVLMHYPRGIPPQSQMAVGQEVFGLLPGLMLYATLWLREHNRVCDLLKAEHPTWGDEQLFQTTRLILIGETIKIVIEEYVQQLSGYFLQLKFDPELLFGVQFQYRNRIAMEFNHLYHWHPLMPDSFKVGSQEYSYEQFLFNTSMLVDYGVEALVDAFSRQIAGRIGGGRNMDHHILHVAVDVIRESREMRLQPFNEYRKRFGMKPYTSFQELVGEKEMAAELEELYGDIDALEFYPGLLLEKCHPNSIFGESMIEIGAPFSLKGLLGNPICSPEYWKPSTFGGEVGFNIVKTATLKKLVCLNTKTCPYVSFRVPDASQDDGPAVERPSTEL

| IC50 [1] | IC50 [2] | IC50 [3] | SMILES | other results |
| --- | --- | --- | --- | --- |
| > 100 µM | 1.45 µM | 0.098 µM | O=C(Nc1ccc(-c2ccc(Cl)c(Cl)c2)cc1)C1=C(O)c2cc(O)ccc2S(=O)(=O)N1 |  |
| 44.4 µM | < 0.92 µM | 0.038 µM | O=C(Nc1ccc(-c2cccc(Cl)c2Cl)cc1)C1=C(O)c2ccccc2S(=O)(=O)N1 |  |
| > 100 µM | 2.24 µM | < 0.07 µM | Cc1ccc(-c2ccc(NC(=O)C3=C(O)c4ccccc4S(=O)(=O)N3)cc2)cc1 |  |
| 95.6 µM | 1.14 µM | 0.11 µM | O=C(Nc1ccc(C(=O)c2ccc(Cl)cc2)c(Cl)c1)C1=C(O)c2ccccc2S(=O)(=O)N1 |  |
| 92.6 µM | 6.73 µM | 3.13 µM | O=C(Nc1ccc(-c2ccccc2)cc1)C1=C(O)c2ccccc2S(=O)(=O)N1 |  |
| > 74.8 µM | < 0.76 µM | 0.043 µM | O=C(Nc1ccc(-c2ccc(Cl)cc2Cl)cc1)C1=C(O)c2ccccc2S(=O)(=O)N1 |  |
| > 68 µM | 0.46 µM | 0.11 µM | O=C(Nc1ccc(CCc2ccc(Cl)c(Cl)c2)cc1)C1=C(O)c2ccccc2S(=O)(=O)N1 | INH [4]: > 50 µM; IC50 [5]: 489 µM; INH [6]: > 50 µM; IC50 [7]: 467 µM |
| 33.7 µM | 1.45 µM | 0.29 µM | O=C(Nc1ccc(-c2ccc(Cl)cc2)cc1)C1=C(O)c2ccccc2S(=O)(=O)N1 |  |
| > 57.7 µM | < 0.75 µM | < 0.026 µM | Cc1ccc(-c2ccc(NC(=O)C3=C(O)c4ccccc4S(=O)(=O)N3)cc2)cc1C |  |
|  |  | 12.7 µM | O=C(Nc1ccc(-c2ccc(Cl)nc2)cc1)C1=C(O)c2ccccc2S(=O)(=O)N1 |  |
| 33.7 µM | 0.69 µM | 0.16 µM | O=C(Nc1ccc(-c2ccc(Cl)c(Cl)c2)nc1)C1=C(O)c2ccccc2S(=O)(=O)N1 |  |
| > 100 µM | 0.67 µM | 0.19 µM | O=C(Nc1ccc(-c2ccc(Cl)c(Cl)c2)cc1)C1NS(=O)(=O)c2ccccc2C1O (stereo unspecified) | IC50 [5]: > 50 µM; IC50 [7]: > 50 µM |
|  |  | 65.6 µM | O=C(Nc1ccc(-c2ccc(Cl)c(Cl)c2)cn1)C1=C(O)c2ccccc2S(=O)(=O)N1 |  |
|  |  | 0.18 µM | O=C(Nc1ccc(-c2ccc(Cl)c(Cl)c2)cc1)C1=C(O)c2ccc(O)cc2S(=O)(=O)N1 |  |
| 74.7 µM | 3.44 µM | 0.86 µM | O=C(Nc1ccc(-c2cccc(Cl)c2)cc1)C1=C(O)c2ccccc2S(=O)(=O)N1 |  |
|  |  |  | CC(C)c1ccc2c(c1)c(SC(C)(C)C)c(CC(C)(C)C(=O)O)n2Cc1ccc(Cl)cc1 | IC50 [8]: 3.2 µM |

| IC50 [1] | IC50 [2] | IC50 [3] | SMILES | other results |
| --- | --- | --- | --- | --- |
| > 100 µM | 4.24 µM | 0.15 µM | O=C(Nc1ccc(Nc2ccc(Cl)cc2)cc1)C1=C(O)c2ccccc2S(=O)(=O)N1 |  |
|  |  | 3.05 µM | COc1ccc2c(c1)S(=O)(=O)NC(C(=O)Nc1ccc(-c3ccc(Cl)c(Cl)c3)cc1)=C2O |  |
| > 100 µM | 1.29 µM | 0.69 µM | COc1ccc2c(c1)C(O)=C(C(=O)Nc1ccc(-c3ccc(Cl)c(Cl)c3)cc1)NS2(=O)=O |  |
| > 100 µM | 0.42 µM | 0.016 µM | O=C(Nc1ccc(-c2ccc(Cl)c(Cl)c2)cc1)C1=C(O)c2ccccc2S(=O)(=O)N1 | IC50 [9]: 5 µM; solubility at 24 h [10]: < 3 µM; IC50 [11]: > 100 µM; IC50 [5]: 118 µM; IC50 [7]: 263 µM; IC50 [12]: > 100 µM; IC50 [13]: 0.5 µM; IC50 [14]: > 100 µM |
| 70 µM | 6.73 µM | 0.53 µM | O=C(Nc1ccc(Oc2ccc(Cl)cc2)cc1)C1=C(O)c2ccccc2S(=O)(=O)N1 |  |
|  |  | 3.96 µM | N#Cc1ccc(-c2ccc(NC(=O)C3=C(O)c4ccccc4S(=O)(=O)N3)cc2)cc1 |  |
|  |  |  | Fc1cccc(Cl)c1-c1nc(-c2ccc(C#Cc3ccc(C(F)(F)F)cc3)nc2)c(Br)[nH]1 | IC50 [15]: 0.0008 µM |
| > 100 µM | 37.6 µM | 5.76 µM | O=C(CNS(=O)(=O)c1ccccc1C(=O)O)Nc1ccc(-c2ccc(Cl)c(Cl)c2)cc1 |  |
|  |  | 11.7 µM | O=C(Nc1ccc(-c2ccc(Cl)cc2Cl)cn1)C1=C(O)c2ccccc2S(=O)(=O)N1 |  |
| > 90 µM | 3.4 µM | 1.68 µM | O=C(Nc1ccccc1CCc1ccc(Cl)c(Cl)c1)C1=C(O)c2ccccc2S(=O)(=O)C1 |  |
|  |  | 29.6 µM | O=C(CNS(=O)(=O)c1ccccc1CO)Nc1ccc(-c2ccc(Cl)c(Cl)c2)cc1 |  |
|  | 2.04 µM | 0.28 µM | CN1C(C(=O)Nc2ccc(-c3ccc(Cl)c(Cl)c3)cc2)=C(O)c2ccccc2S1(=O)=O |  |
| 94.7 µM | 6.59 µM | 1 µM | Cc1cccc(-c2ccc(NC(=O)C3=C(O)c4ccccc4S(=O)(=O)N3)cc2)c1C |  |
|  |  | 32.2 µM | COc1ccc(-c2ccc(NC(=O)C3=C(O)c4ccccc4S(=O)(=O)N3)cc2)cc1OC |  |
| 95.3 µM | 2.16 µM | 3.91 µM | O=C(Nc1cccc(C(=O)c2ccc(Cl)cc2)c1)C1=C(O)c2ccccc2S(=O)(=O)N1 |  |
